Columns and labels:
Trypanosoma cruzi [1] = test: Inhibitory activity against Trypanosoma cruzi Y epimastigotes; format: functional, organism-based
How it was run: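 Epimastigotes in sterile screw-cap tubes, drugs in absolute ethanol at 1, 5, 15 and 25 µg/mL, each in triplicate; ethanol-only control and medium blank. Growth read as absorbance at 600 nm against medium; percent inhibition = 100 − (ΔA_drug × 100)/ΔA_control, ΔA taken between start and end of culture.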

Trypanosoma cruzi [2] = test: Inhibitory activity against Trypanosoma cruzi amastigotes; format: functional, organism-based; details: for IC50: Trypanosoma cruzi
How it was run: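 Gamma-irradiated L6E9 myoblasts in DMEM/20% fetal calf serum, 24 h at 37 °C, then infected with 4.17 × 10⁶ trypomastigotes/well for 2 h (7% CO2). After washing, medium with 1 µCi/mL [5,6-³H]uracil and drug in ethanol added; TCA-precipitable ³H measured at day 3. Host toxicity up to 50 µM by phase-contrast microscopy; values are means of three experiments.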

Row | SMILES | IC50 (Trypanosoma cruzi [1]) [µM] | IC50 (Trypanosoma cruzi [2]) [µM] | Inhibition (Trypanosoma cruzi [2]) [%]
1 | CCCP(=O)(O)CNC(=O)[C@H](CC(C)C)NC(=O)CCC(N)C(=O)O (some centres not stated) | > 50 | > 50 | –
2 | CCCCCCCP(=O)(O)CNC(=O)[C@H](CC(C)C)NC(=O)CCC(N)C(=O)O (some centres not stated) | > 50 | > 50 | 31
3 | CCP(=O)(O)CNC(=O)[C@H](CC(C)C)NC(=O)CCC(N)C(=O)O (some centres not stated) | > 50 | > 50 | –
4 | CCCCCCP(=O)(O)CNC(=O)[C@H](CC(C)C)NC(=O)CCC(N)C(=O)O (some centres not stated) | > 50 | > 50 | 45
5 | N#CSCCOc1ccc(Oc2ccccc2)cc1 | – | 2 | –

Second part, led by results:

Row | IC50 (Trypanosoma cruzi [1]) [µM] | IC50 (Trypanosoma cruzi [2]) [µM] | SMILES | Inhibition (Trypanosoma cruzi [2]) [%]
6 | > 50 | 9.8 | CCCCP(=O)(O)CNC(=O)[C@H](CC(C)C)NC(=O)CCC(N)C(=O)O (some centres not stated) | –
7 | > 50 | 14.2 | CCCCCP(=O)(O)CNC(=O)[C@H](CC(C)C)NC(=O)CCC(N)C(=O)O (some centres not stated) | –
8 | > 50 | > 50 | CC(C)C[C@H](NC(=O)CCC(N)C(=O)O)C(=O)NCP(C)(=O)O (some centres not stated) | –

Source: ChEMBL document CHEMBL1147733, “Design, synthesis, and biological evaluation of phosphinopeptides against Trypanosoma cruzi targeting trypanothione biosynthesis” (J Med Chem, 2006)
